# Experimental data reported in PubChem BioAssay.
# Activity calls are given as the source filed them.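 How the source made its calls, unless noted: active means inhibition of the reporter signal at or above 50%; inactive means inhibition below 50%.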
# Legend:
# [1] = inhibitors of TNFa-induced NFkB p65 translocation, primary screen, imaging, HUVEC, MLSMR starter and 10KST1 sets (AID 438;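 active means inhibition above 20% together with a positive visual image hit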;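 further: compound added about 3h40 before a 20 min TNFalpha stimulation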;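 on inhibition: signal is the nuclear over cytoplasmic p65 intensity ratio per well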); conditions: HUVEC TNFa-induced p65 nuclear translocation; cell count: measured here: nuclei count (cytotoxicity indicator), at 2.08 µM; inhibition: at 2 µM, stronger effect = higher value, 0% TNFa-plus-vehicle, 100% no-TNFa wells
# [2] = inhibitors of mutant huntingtin aggregation, primary screen, imaging, exon1htt(103Q)mCFP cells, high-content imaging (AID 483;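 active means visual image review flags a hit and inhibition of aggregation exceeds 20%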;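 further: compound exposure lasted 3 days before fixation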;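 on nuclei count: percent of the per-plate median nuclei count of sample wells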); conditions: exon1htt(103Q)mCFP cell line, aggregate imaging, at 2 µM; inhibition of aggregation: stronger effect = higher value; nuclei count: measured here: cell count, toxicity
# [3] = inhibitors of E-selectin induction by TNFa, primary screen, imaging, HUVEC, immunofluorescence, MLSMR starter and 10KST1 sets (AID 487;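 active means visually confirmed hit in the image check and inhibition above 20%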;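 on inhibition: signal is fraction of cell area covered by stained E-selectin grains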;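 on nuclei count: 100% = median nuclei count of all wells on the same plate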); conditions: HUVEC TNFalpha-induced E-selectin immunofluorescence imaging, at 2 µM; inhibition: stronger effect = higher value; nuclei count: measured here: cell number, toxicity
# [4] = target: Voltage-gated potassium channel subunit beta-2 (Rattus norvegicus) (UniProt P62483); assay: KvBeta enzyme negative modulators, primary screen, biochemical, NADPH fluorescence (AID 622;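 active means fluorescence slope higher than the sample average by over 3 SD, cut at about -0.22 in these data, passing the limit was not always enough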;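 further: slope of raw intensity against log time taken from 70 to 1610 s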); conditions: recombinant KvBeta, 4-cyanobenzaldehyde reduction, at 10 µM, stronger effect = higher value
# Chain of Voltage-gated potassium channel subunit beta-2 (Rattus norvegicus) (P62483 whole entry, looked up): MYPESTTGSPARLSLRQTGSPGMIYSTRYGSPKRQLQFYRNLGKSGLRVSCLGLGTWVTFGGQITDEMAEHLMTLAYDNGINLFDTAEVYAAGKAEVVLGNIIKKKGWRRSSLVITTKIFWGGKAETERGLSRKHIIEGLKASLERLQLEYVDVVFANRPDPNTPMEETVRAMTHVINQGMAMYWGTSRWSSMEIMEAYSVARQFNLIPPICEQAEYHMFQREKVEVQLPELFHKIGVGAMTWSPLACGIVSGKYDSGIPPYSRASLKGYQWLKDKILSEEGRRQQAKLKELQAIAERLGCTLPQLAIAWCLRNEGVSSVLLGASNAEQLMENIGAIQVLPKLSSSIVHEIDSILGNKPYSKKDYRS
# [5] = target: Voltage-gated potassium channel subunit beta-2 (Rattus norvegicus) (UniProt P62483); assay: KvBeta positive modulators, primary screen, biochemical, NADPH fluorescence (AID 623;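 active means NADPH fluorescence slope more negative than the mean of all samples by about 3 SD, 99.7% confidence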;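 further: fluorescence intensity change per second fitted from 20 to 320 s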); conditions: Recombinant KvBeta, NADPH fluorescence decrease slope, 10 min; at 10 µM; stronger effect = lower value
# [6] = target: Muscarinic acetylcholine receptor M4 (Homo sapiens) (UniProt P08173); assay: compounds altering M4/GIRK thallium flux, either direction, primary screen, M4 allosteric agonist project, cell-based, HEK293 M4/GIRK, BTC-AM (AID 625;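 active means fluorescence slope after compound addition differing from the mean of all tested samples at 99.7% confidence, mostly higher but some lower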;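 further: thallium influx through GIRK channels coupled to M4 in HEK293 cells with BTC-AM dye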); conditions: at 10 µM, actives lie on both sides
# Chain of Muscarinic acetylcholine receptor M4 (Homo sapiens) (P08173 whole entry, looked up): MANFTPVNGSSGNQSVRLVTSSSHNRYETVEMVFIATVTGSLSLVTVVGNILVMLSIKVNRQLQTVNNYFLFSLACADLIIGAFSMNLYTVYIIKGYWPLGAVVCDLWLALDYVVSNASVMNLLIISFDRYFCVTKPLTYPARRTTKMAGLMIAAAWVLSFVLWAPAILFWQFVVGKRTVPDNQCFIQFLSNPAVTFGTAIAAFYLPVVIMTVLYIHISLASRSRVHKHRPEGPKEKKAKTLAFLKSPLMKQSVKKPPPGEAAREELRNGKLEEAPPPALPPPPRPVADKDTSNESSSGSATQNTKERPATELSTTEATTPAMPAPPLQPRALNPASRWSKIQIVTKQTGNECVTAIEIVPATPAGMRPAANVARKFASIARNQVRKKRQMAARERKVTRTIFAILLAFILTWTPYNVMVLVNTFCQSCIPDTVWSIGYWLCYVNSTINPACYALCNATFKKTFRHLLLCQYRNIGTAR
# How it was run: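 Material: HEK293 cells with M4 receptor and GIRK channels; Times: cells overnight at 37 °C, BTC-AM loading 1 h, reads 2 min total; Technique: kinetic BTC-AM fluorescence sampled at 1 Hz, 10 s pre-addition baseline; Read-out basis: slope over 15–24 s of trace normalized to starting intensity; Controls: carbachol positive, DMSO negative.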
# [7] = inhibitors of Sendai virus-induced IRF3 signaling, primary screen, TLR/RLR signaling modifier project, cell-based, Sendai virus stimulus, luciferase, 10K MLSCN set (AID 602276;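 active means inhibition at or above 50% at 10 µM; inactive means inhibition below 50%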;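 further: firefly luciferase from ISG56 promoter only with Renilla not read in this screen; 0% = Sendai virus plus DMSO and 100% = medium plus DMSO without virus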); conditions: HEK293 RL24 IRF3 luciferase reporter, at 10 µM, stronger effect = higher value
# [8] = inhibitors of poly I:C-induced TLR3 signaling, primary screen, cell-based, poly I:C stimulus, luciferase, 10K MLSCN set (AID 602277); conditions: HEK293-TLR3 RL24 IRF3 luciferase reporter, at 10 µM, stronger effect = higher value
SMILES,cell count [1],inhibition [1],inhibition of aggregation [2],nuclei count [2],inhibition [3],nuclei count [3],fluorescence slope [4],NADPH fluorescence slope [5],fluorescence slope [6],inhibition [7],inhibition [8]
O=C(CCCn1ncn2c(cc3occc32)c1=O)N1CCc2ccccc2C1,363,-0.7% (inactive),4.2% (inactive),93.3%,-81.7% (inactive),101%,-0.484 (inactive),-0.00018 (inactive),0.00605 (inactive),8.38% (inactive),8.89% (inactive)
CCCCOc1ccc(C(=O)Nc2ccc(N3CCN(C(=O)C(C)C)CC3)cc2)cc1,825,-3.3% (inactive),-19.5% (inactive),92.4%,-59.7% (inactive),115%,-0.44 (inactive),-1.7e-05 (inactive),0.0053 (inactive),13.8% (inactive),-10.4% (inactive)
COc1cc(C(=O)N2CCN(C(=O)CC(C)C)CC2)cc(OC)c1OC,550,3.6% (inactive),5% (inactive),105%,-73.6% (inactive),117%,-0.47 (inactive),7.6e-05 (inactive),0.00561 (inactive),-10.1% (inactive),-1.34% (inactive)
CC(=O)OCC(=O)c1ccc2ccn(C(C)=O)c2c1,544,1.6% (inactive),-17.9% (inactive),102%,-19.1% (inactive),95.5%,-0.258 (inactive),-1.1e-05 (inactive),0.00624 (inactive),4.56% (inactive),-8.58% (inactive)
CCOC(=O)C1=C(C)N(C)C(C)=C(C(=O)OCC)C1c1cccnc1,366,-5.2% (inactive),-14.4% (inactive),93.8%,-55.9% (inactive),115%,-0.5 (inactive),-2.2e-05 (inactive),0.00631 (inactive),-2.74% (inactive),6.76% (inactive)
Cc1ccc(C)n1-c1ccc(N2CCOCC2)cc1,406,1% (inactive),14.3% (inactive),99.8%,-44.4% (inactive),111%,-0.345 (inactive),-5.6e-05 (inactive),0.00513 (inactive),11.4% (inactive),8.15% (inactive)
COc1ccc(C(=O)N2CCOCC2)cc1Br,406,-7.6% (inactive),5.4% (inactive),90.8%,-24.6% (inactive),108%,-0.49 (inactive),3.2e-05 (inactive),0.0055 (inactive),-0.192% (inactive),-3.39% (inactive)
CCOC(=O)C1CCN(C(=O)CSc2cc(=O)n(CC)c3ccccc23)CC1,378,2.2% (inactive),-0.2% (inactive),110%,-26.1% (inactive),111%,-0.629 (inactive),6.5e-05 (inactive),0.00567 (inactive),-0.518% (inactive),38.8% (inactive)
